Compounds with a hit are over-represented: about 2.1% of the library has one in this group of screens.
SMARCA2 activ – SMARCA2 (BRM) function activators, primary screen, cell-based, luminescence, high throughput; MG213 cells, MMTV-luciferase reporter, dexamethasone, overnight; activation, % at 9.1 µM; 370,000 tested, 1% active; AID 652017, 2013; in the data active = activation above about 7.8%;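 also: 0% = vehicle wells and 100% = reference activator wells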
MC4R barr agon – MC4R agonists recruiting beta-arrestin, primary screen, cell-based, luminescence, agonist arm of biased-ligand search | Melanocortin receptor 4 (Homo sapiens), P32245 | 360,000 tested, 0.98% active | AID 540308, 2011 | activation, % at 8.9 µM | U2OS MC4R beta-arrestin complementation; percent of melanotan II response, DMSO zero;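 active = activation above a per-plate cutoff, the mean activation of sample wells on that plate plus 3 SD, cut at about 8% in these data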
Target sequence (P32245 whole entry, looked up): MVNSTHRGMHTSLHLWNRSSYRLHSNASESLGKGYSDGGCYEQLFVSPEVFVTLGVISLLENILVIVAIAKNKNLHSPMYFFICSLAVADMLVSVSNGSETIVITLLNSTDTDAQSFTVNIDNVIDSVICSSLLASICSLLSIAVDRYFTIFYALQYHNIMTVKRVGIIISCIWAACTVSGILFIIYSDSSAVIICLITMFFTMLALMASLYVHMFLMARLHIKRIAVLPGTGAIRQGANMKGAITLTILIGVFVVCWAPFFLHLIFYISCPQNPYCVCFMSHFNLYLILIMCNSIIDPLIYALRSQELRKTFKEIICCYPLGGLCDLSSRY
MC4R antag cAMP – MC4R antagonists of cAMP signaling, primary screen, cell-based, TR-FRET, antagonist arm of biased-ligand search; Melanocortin receptor 4 (Homo sapiens), P32245; MC4R-expressing cells, MTII-stimulated cAMP, LANCE TR-FRET; inhibition, % at 6.5 µM; 360,000 tested, 0.48% active;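 active = inhibition above its plate's cutoff, the mean of tested wells on that plate plus 3 SD, cut at about 29% in these data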;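 also: 0% = Melanotan II alone and 100% = Melanotan II plus saturating MCL0020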
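Material: U2OS-MC4R stable cell line | Reagent: Melanotan II challenge after compound preincubation | Doses: One concentration, 6.5 µM nominal | Incubation: 30-min compound preincubation, 1-h Melanotan II challenge, 1-h detection, room temperature | Signal: TR-FRET cAMP assay | Replicates: One well per compound, no replicates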
F508del corr – F508del CFTR correction, initial screen, CFBE line, single point | CFBE cells, YFP halide quenching; stimulated with forskolin plus potentiator P3; % fluorescence drop versus neutral controls | activity (quench increase), % at 7.58 µM | 350,000 tested, 0.36% active | AID 720511, 2013;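 active = mean added fluorescence quench of at least 8% versus neutral control, with both replicates also reaching 8%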;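 also: cells transiently co-express mutant CFTR-F508del with the halide-sensitive YFP; corrector assay measuring rescue of mutant channel to the surface after 24 h compound exposure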
SMARCA2 act conf – SMARCA2 (BRM) function activators, confirmation, cell-based, luminescence, triplicate | AID 652260, 2013 | shares compounds with SMARCA2 activ | activation, % at 9.1 µM | MG213 cells, MMTV-luciferase with dexamethasone, overnight; MG213 cells expressing E1A, Rb sequestered; DMSO wells 0%, reference activator 100% | 3,500 tested, 30% active;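 active = activation above its plate's cutoff, the mean activation of tested wells plus 3 SD, cut at about 7.9% in these data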
VP16 Luc act – GAL4-VP16 luciferase reporter activation, counter-screen for SMARCA2 (BRM) activator project, cell-based, pG5luc, luminescence, high throughput; shares compounds with SMARCA2 activ; 3,500 tested, 41% active; activation, % at 9.1 µM; AID 686939, 2013; HEK293 GAL4-VP16 pG5luc reporter; scaled: DMSO wells 0%, SAHA wells 100%;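 active = activation above the solvent-only control well mean plus 3 SD, averaged across control plates, cut at about 5.2% in these data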
* hit, by the source's call; / = no result given.

SMILES	SMARCA2 activ	MC4R barr agon	MC4R antag cAMP	F508del corr	SMARCA2 act conf	VP16 Luc act
COCCOC(=O)N1C(=O)[C@@]2(c3cc(C#Cc4ccc(OC)cc4)ccc31)[C@H](c1ccc(O)cc1)N1[C@H](c3ccccc3)[C@H](c3ccccc3)OC(=O)[C@H]1[C@@H]2C(=O)N1CCCCCCC1	/	/	/	-2	/	/
CCSc1nnc(CCNC(=O)OC(C)(C)C)o1	9.5*	-1	16	/	-2	0
COc1ccc(-c2cc(C(=O)NC(Cc3cc4ccccc4[nH]3)C(=O)O)c(C)o2)cc1OC (configuration not stated)	11*	-1	1	-2	9.9*	4
C=CCOc1ccc2oc(=O)cc(C)c2c1	10*	-1	-1	/	-2	0
C[C@H](CO)N1C[C@H](C)[C@@H](CN(C)Cc2ccc(C(=O)O)cc2)OCCCC[C@H](C)Oc2ccc(NC(=O)NC3CCCCC3)cc2C1=O	/	/	/	0	/	/
COc1ccc(-c2nc3ccccc3o2)cc1OC	5	2	8	3	/	/
CC(C)NC(=O)N(C)C[C@@H]1Oc2ncc(-c3ccccc3F)cc2C(=O)N([C@H](C)CO)C[C@H]1C	/	/	/	-4	/	/
O=C(N/N=C/c1ccsc1)c1ccc2c(c1)OCO2	1	0	0	1	/	/
CCOC(=O)C[n+]1c(C)csc1C	8.6*	-3	10	0	-1	-1
CCOc1cc(C(=O)NCC(C)CN(C)C)cc(OCC)c1OCC (configuration not stated)	-2	-2	-1	/	/	/
COc1ccc(NC(=O)c2ccc(C)cc2Cl)c([N+](=O)[O-])c1	4	2	0	/	/	/
Cc1cc(C)nc(Sc2nc(Cl)nc(N(c3ccccc3)c3ccccc3)n2)n1	8.3*	-2	8	/	9.2*	1
CCN(CC)C(=O)c1oc2ccc(S(=O)(=O)N3CCCCCC3)cc2c1C	-4	-3	2	-1	/	/
Cc1ccccc1-c1nnc(SCc2ccccc2)o1	13*	4	3	/	7	5
CCOc1ccc(/C=N/Nc2ccc(C(F)(F)F)cc2[N+](=O)[O-])cc1O	-3	-2	-1	/	/	/
CC(=O)Nc1ccc(NC(=O)C(C)OC(=O)/C(C#N)=C/c2ccc(N(C)C)cc2)cc1 (configuration not stated)	8.0*	-4	-5	-2	8.7*	7.3*
O=C(COc1ccccc1[N+](=O)[O-])Nc1ccc(NC(=O)c2cc3ccccc3o2)cc1	-1	3	-4	1	/	/
CO[C@H]1CN(C)C(=O)c2cc(NS(C)(=O)=O)ccc2OC[C@@H](C)N(CC2CCOCC2)C[C@@H]1C	/	/	/	1	/	/
COc1ccc(NC(=O)COC(=O)c2cc(OC)c(OC)c(OC)c2)c([N+](=O)[O-])c1	1	-1	5	2	/	/
O=c1cc(CSc2ccccn2)c2ccccc2[nH]1	0	-1	2	/	/	/
COc1ccc(N2CCN(C(=O)CSc3nnc(-c4cccnc4)n3-c3ccccc3)CC2)cc1	1	-1	3	/	/	/
Cc1ccc(C(=O)N(C)Cc2nc3ccccc3c(=O)[nH]2)cc1NC(=O)c1ccco1	8.1*	0	3	5	-1	1
COc1ccc(Nc2ncnc3ccccc23)c(OC)c1	9.0*	0	2	/	-2	0
Cn1c2ccccc2c(=O)c2cc(NCCCN3CCOCC3)ccc21	15*	-1	-8	3	18*	8.7*
CN(C)c1ccc(NC(=O)Nc2cccc(Cl)c2)cc1	9.7*	-1	1	/	7	15*
SMILES	SMARCA2 activ	MC4R barr agon	MC4R antag cAMP	F508del corr	SMARCA2 act conf	VP16 Luc act
N#C/C(=C\c1ccc(OCc2ccc(C(=O)O)cc2)cc1)C(=O)N1CCOCC1	10*	-3	4	-3	2	15*
C[C@@H]1CN([C@@H](C)CO)C(=O)Cc2cc(NC(=O)Nc3ccc(F)cc3)ccc2O[C@H]1CN(C)Cc1ccc2c(c1)OCO2	/	/	/	0	/	/
COC(=O)Nc1nnc(-c2ccc(OC)cc2)s1	8.1*	-1	1	4	6	5.2*
CN1CCC[C@H]1CCNc1ccc2c(=O)c3ccccc3n(C)c2c1	27*	0	-2	-1	53*	8.6*
COc1ccc2c3c([nH]c2c1)[C@H](CO)N(Cc1ccccc1)CC31CN(C(=O)c2cccnc2)C1	/	/	/	2	/	/
Cc1cc(-n2cnnn2)ccc1C(C)C	8.5*	-1	0	1	3	2
Cc1ccccc1CSc1n[nH]c(NS(=O)(=O)c2ccccc2)n1	8.0*	-1	1	/	-6	0
O=C(NN=C1C2CC3CC1CC(Cl)(C3)C2)c1ccccn1	9.1*	-1	12	1	7	2
O=C(Nc1ccc(-c2nc3ccccc3[nH]2)cc1)C1CCCN(Cc2ccn[nH]2)C1 (configuration not stated)	18*	2	8	1	7	5
CC(=O)Nc1cccc(-c2cc(NC=O)c3ncc(-c4cccc(C(C)=O)c4)n3c2)c1	11*	5	-16	2	3	6.5*
CC1(N=Cc2cc(Cl)ccc2O)COP(=O)(Nc2ccccc2)OC1 (configuration not stated)	8.2*	0	8	-2	-1	1
CCc1ccc(NC(=O)c2n[nH]c(=O)c3ccccc23)cc1	8.6*	2	15	2	7	6.3*
O=C(NCCNc1ccccc1[N+](=O)[O-])c1cc(F)c(F)cc1Cl	14*	0	7	-3	5	5.3*
c1ccc(OCc2nc(-c3cccs3)no2)cc1	11*	-1	13	/	9.2*	6.6*
Cc1ccc2[nH]c(=O)c3cc(C(=O)N(C)Cc4ccco4)sc3c2c1	8.4*	2	9	0	13*	-1
CC(C)=CC(=O)Nc1nnc(-c2ccccc2)s1	16*	-2	-3	3	5	7.8*
CCCC#Cc1cnc2c(c1)C(=O)N([C@H](C)CO)C[C@@H](C)[C@H](CN(C)C)O2	/	/	/	-4	/	/
Cc1cc(/C=N/NC(=O)c2ccsc2)c(C)n1-c1cnccn1	8.0*	0	3	1	4	3
O=C(Cc1c[nH]c2ccccc12)N/N=C/c1ccccc1O	-6	1	3	-1	/	/
C[C@@H](O)C#Cc1ccc2c(c1)O[C@@H](CN(C)C(=O)C1CC1)[C@@H](C)CN([C@@H](C)CO)S2(=O)=O	/	/	/	2	/	/
O=C(Cn1cncn1)N/N=C/c1ccc(Cl)cc1	0	-1	4	/	/	/
CCc1cc(C(=O)O)c(NC(=O)/C=C/c2ccc(OC)cc2)s1	13*	1	4	-1	1	6.1*
COc1cc2nc(N(C)C)nc(N)c2cc1OC	13*	0	1	/	28*	0
C[C@@H]1CN([C@H](C)CO)C(=O)c2cc(C#Cc3ccncc3)cnc2O[C@H]1CN(C)CC1CCOCC1	/	/	/	-1	/	/
